From ChEMBL document CHEMBL3407362, “Design and synthesis of potent and multifunctional aldose reductase inhibitors based on quinoxalinones” (J Med Chem, 2015)
Calls of active or inactive are those of the source. The rule behind the calls is not given here.

How the values were obtained:
[1] = target: Aldo-keto reductase family 1 member B1 (Rattus norvegicus, UniProt P07943); assay: Inhibition of Wistar rat lenses ALR2 using D,L-glyceraldehyde as substrate preincubated for 10 mins before substrate addition measured after 4 mins by spectrophotometry
[2] = Antioxidant activity assessed as DPPH scavenging activity at 100 uM after 30 mins by UV spectrophotometry; assay type: physicochemical; details: 0.5 h
Brain = assay: Antioxidant activity in rat brain assessed as inhibition of lipid peroxidation by TBARS assay; assay type: functional, tissue-based
How it was run: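 Fresh rat brain homogenized in ice-cold saline, centrifuged; lipoperoxidation driven by Fe(III)/ascorbic acid, compounds at 100 μM; malondialdehyde measured as TBARS (trichloroacetic acid, then thiobarbituric acid, red color at 532 nm); protein by Coomassie method.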

Rattus norvegicus = species: Rattus norvegicus; assay: Selectivity ratio for Wistar rat lenses ALR2 over Wistar rat kidney ALR1; assay type: tissue-based; details: Lens of camera-type eye
[3] = Antioxidant activity assessed as DPPH scavenging activity after 30 mins by UV spectrophotometry; assay type: physicochemical
[4] = Antioxidant activity assessed as DPPH scavenging activity at 50 uM after 30 mins by UV spectrophotometry; assay type: physicochemical; details: 0.5 h
[5] = Antioxidant activity assessed as DPPH scavenging activity at 10 uM after 30 mins by UV spectrophotometry; assay type: physicochemical; details: 0.5 h

| Compound | IC50 [1] | Selectivity ratio (Rattus norvegicus) | further results |
| --- | --- | --- | --- |
| O=C(O)Cn1c(=O)c(-c2ccc(F)cc2)nc2ccccc21 | 3380 nM |  |  |
| O=C(O)Cn1c(=O)c(-c2ccc(O)cc2O)nc2ccc(F)cc21 | 32 nM |  |  |
| O=C(O)Cn1c(=O)c(-c2ccc(F)cc2)nc2ccc(-c3ccc(F)cc3)cc21 | 2130 nM |  |  |
| O=C(O)Cn1c(=O)c(Sc2ccc(Br)cc2)nc2ccc(Br)cc21 | 467 nM | 3.7 |  |
| O=C(O)Cn1c(=O)c(-c2c[nH]c3ccccc23)nc2ccccc21 | 639 nM |  |  |
| O=C(O)Cn1c(=O)c(-c2ccc(O)cc2O)nc2ccccc21 | 397 nM |  |  |
| O=C(O)Cn1c(=O)c(Sc2ccc(Cl)cc2)nc2ccc(Cl)cc21 | 158 nM | 5.1 |  |
| O=C(O)Cn1c(=O)c(-c2ccccc2)nc2ccccc21 | 5980 nM |  |  |
| O=C(O)Cn1c(=O)c(-c2ccc(F)cc2)nc2ccc(F)cc21 | 874 nM |  |  |
| O=C(O)Cn1c(=O)c(Sc2ccc(Cl)cc2)nc2ccc(F)cc21 | 56 nM | 3.1 |  |
| O=C(O)Cn1c(=O)c(-c2ccc(O)cc2)nc2ccccc21 | 2590 nM |  |  |
| O=C(O)Cn1c(=O)c(Sc2ccc(Br)cc2)nc2ccccc21 | 296 nM | 6.9 |  |
| O=C(O)Cn1c(=O)c(-c2cc3ccccc3s2)nc2ccc(Cl)cc21 | 238 nM |  |  |
| O=C(O)Cn1c(=O)c(Sc2ccccc2)nc2ccccc21 | 421 nM | 2.7 |  |
| O=C(O)Cn1c(=O)c(-c2ccc(O)cc2O)nc2ccc(Cl)cc21 | 69 nM |  |  |
| O=C(O)Cn1c(=O)c(-c2ccc(O)cc2O)nc2cc(Br)ccc21 | 139 nM |  |  |
| O=C(O)Cn1c(=O)c(Sc2ccc(Cl)cc2)nc2ccccc21 | 273 nM | 1.9 |  |

More lines, in order of falling IC50 [1], values ahead:

| IC50 [1] | Compound | Selectivity ratio (Rattus norvegicus) | further results |
| --- | --- | --- | --- |
| 4180 nM | COc1ccc(/C=C/c2nc3ccccc3n(CC(=O)O)c2=O)cc1 |  |  |
| 3340 nM | O=C(O)Cn1c(=O)c(-c2ccc(O)cc2O)nc2ccc(Cc3ccc(F)cc3)cc21 |  |  |
| 1520 nM | O=C(O)Cn1c(=O)c(-c2ccc(F)cc2)nc2ccc(Cl)cc21 |  |  |
| 1110 nM | O=C(O)Cn1c(=O)c(Cc2ccccc2)nc2ccccc21 |  |  |
| 798 nM | O=C(O)Cn1c(=O)c(CCc2ccc(O)cc2)nc2ccccc21 |  | Activity [2]: 16.2% |
| 652 nM | O=C(O)Cn1c(=O)c(CCc2ccc(O)cc2)nc2ccc(F)cc21 |  | Activity [2]: 14.7% |
| 468 nM | O=C(O)Cn1c(=O)c(Oc2ccccc2)nc2ccccc21 | 12.5 |  |
| 419 nM | COc1cc(/C=C/c2nc3ccccc3n(CC(=O)O)c2=O)ccc1O |  | Activity [2]: 95.4%; Activity [4]: 68.8%; Activity [5]: 39.6%; IC50 [3]: 24100 nM; inhibition (Brain): Active |
| 395 nM | O=C(O)Cn1c(=O)c(Sc2ccc(Cl)cc2)nc2ccc(Br)cc21 | 8.3 |  |
| 368 nM | O=C(O)Cn1c(=O)c(-c2c[nH]c3ccccc23)nc2ccc(Br)cc21 |  |  |
| 326 nM | O=C(O)Cn1c(=O)c(Sc2ccc(Br)cc2)nc2ccc(Cl)cc21 | 6.1 |  |
| 319 nM | O=C(O)Cn1c(=O)c(Sc2ccc(Br)cc2)nc2cc(Br)ccc21 | 10.2 |  |
| 191 nM | O=C(O)Cn1c(=O)c(Sc2ccc(Br)cc2)nc2ccc(F)cc21 | 1.9 |  |
| 182 nM | O=C(O)Cn1c(=O)c(/C=C/c2ccc(O)cc2)nc2ccccc21 |  | Activity [2]: 71.8%; IC50 [3]: 51500 nM; inhibition (Brain): Active |
| 153 nM | O=C(O)Cn1c(=O)c(/C=C/c2ccc(O)cc2)nc2ccc(F)cc21 |  | Activity [2]: 67.2%; inhibition (Brain): Active |
| 95 nM | O=C(O)Cn1c(=O)c(-c2ccc(O)cc2O)nc2cc(Cl)ccc21 |  |  |
| 91 nM | O=C(O)Cn1c(=O)c(-c2ccc(O)cc2O)nc2ccc(Br)cc21 |  |  |
| 63 nM | O=C(O)Cn1c(=O)c(-c2ccc(O)cc2O)nc2cc(F)ccc21 |  |  |
